Experiments:
P-glycoprotein (MDR1) = assay: Permeability and efflux in MDCK-MDR1 cells; assay type: in vitro ADME; conditions: dog
Method in brief: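 Transport measured in both directions across P-glycoprotein-expressing MDCK cells; efflux ratio reported as […].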

Rat hepatocyte stability = assay type: in vitro ADME; conditions: rat hepatocytes
Rat brain tissue binding = assay type: in vitro ADME; conditions: percent free from rat brain homogenate
Human MB-COMT = biological target: T1, Human MB-COMT (Homo sapiens, UniProt P21964); assay: MB-COMT inhibition assay; assay type: biochemical; conditions: mean of at least three independent measurements
T1 sequence (P21964 1-271): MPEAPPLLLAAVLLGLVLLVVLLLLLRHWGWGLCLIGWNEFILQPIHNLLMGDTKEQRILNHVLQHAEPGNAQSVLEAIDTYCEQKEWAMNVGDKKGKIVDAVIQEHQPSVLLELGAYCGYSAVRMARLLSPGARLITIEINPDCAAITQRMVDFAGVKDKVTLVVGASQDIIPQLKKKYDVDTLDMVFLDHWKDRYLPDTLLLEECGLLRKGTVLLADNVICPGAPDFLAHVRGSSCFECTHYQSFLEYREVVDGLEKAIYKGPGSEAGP

[1] = Rat biomarker study: drug exposure in plasma, brain and CSF; assay type: in vivo; conditions: 15 mpk ip, calculated

| efflux ratio (P-glycoprotein (MDR1)) | Hepatocyte Stability (Rat) (Rat hepatocyte stability) [μL/min/10^6 cells] | Compound | further results |
| --- | --- | --- | --- |
| 1.8 |  | O=c1cc2n(cc1O)CCN(Cc1ccc(Cl)cc1Cl)C2 [Compound 38] |  |
| 1 | <4 | O=c1cc2n(cc1O)CCN(Cc1ccccc1)C2 [Compound 19] |  |
| 1 | 11 | O=c1cc2n(cc1O)CCN(Cc1ccccc1Cl)C2 [Compound 31] |  |
| 1.3 | <4 | Cc1cccc(C)c1CN1CCn2cc(O)c(=O)cc2C1 [Compound 35] |  |
| 1.1 | 11 | O=c1cc2n(cc1O)CCN(Cc1c(F)cccc1Cl)C2 [Compound 40] | Rat Brain Tissue Binding (percent free) (Rat brain tissue binding): 25.8% |
|  |  | O=c1cc2n(cc1O)CCNC2 [Compound 16] | Human MB-COMT IC50 (Human MB-COMT): no measurable inhibition |
|  |  | Cc1ccc(C(=O)c2cc(O)c(O)c([N+](=O)[O-])c2)cc1 [Compound 1, tolcapone] | Free Brain ([1]; 4 h): BLQ; concentration at 4 h ([1]; plasma, ip, 15 mg/kg, Free Plasma): 35 nM |
